This note sets out measurements from ChEMBL document CHEMBL4002604, “Evaluation of biological properties of 3,3',4,4'-benzophenonetetracarboxylic dianhydride derivatives and their ability to inhibit hexokinase activity” (2017).

The test relates to P19. The test is described as follows: Cytotoxicity against differentiated mouse P19 cells assessed as mitochondrial membrane potential at 100 uM after 24 hrs by TMRF dye based fluorescence assay relative to control. Format: functional. Put shortly: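 Undifferentiated (P19SCs) or differentiated (P19dCs) P19 cells incubated 24 or 72 h with 1 or 100 µM. Mitochondrial membrane potential and mitochondrial superoxide levels measured and expressed relative to untreated control. Means ± SD from 4 independent measurements, at least 4 repeats each. Significance at p<0.05.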

`O=C(c1ccc2c(c1)C(=O)N(c1cccc(O)c1)C2=O)c1ccc2c(c1)C(=O)N(c1cccc(O)c1)C2=O`: the Activity is on record as 96.4%.
